Laboratory results taken from article PMC11734723 (Science Advances, 2025).

Tests used:
murine BMSMCs [1] = test: Pit assay on osteo-assay surface plates, murine BMSMC-derived osteoclasts; format: cell-based, mouse; details: ELP-004 100 nM
Summary of the method: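 Murine BMSMC osteoclasts were grown on synthetic bone-mimetic surface plates with ±test compound (100 nM), fed every 3–5 days, and assayed on days 7, 14 and 21. Cells were removed with 10% bleach (5 min). Matrix was stained with 1% silver nitrate under UV for 20–45 min, treated with 2.5% sodium thiosulphate and dehydrated in ethanol. Average size of 10–30 pits was measured.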

STIM1/Orai1 = STIM1/Orai1 (Homo sapiens, UniProt Q13586); test: Store-operated Ca2+ entry; format: cell-based; details: Tg 2 μM, 1 mM Ca2+, ELP-004 0 to 1 mM
Chain of STIM1/Orai1 (Q13586 23-685, species assumed): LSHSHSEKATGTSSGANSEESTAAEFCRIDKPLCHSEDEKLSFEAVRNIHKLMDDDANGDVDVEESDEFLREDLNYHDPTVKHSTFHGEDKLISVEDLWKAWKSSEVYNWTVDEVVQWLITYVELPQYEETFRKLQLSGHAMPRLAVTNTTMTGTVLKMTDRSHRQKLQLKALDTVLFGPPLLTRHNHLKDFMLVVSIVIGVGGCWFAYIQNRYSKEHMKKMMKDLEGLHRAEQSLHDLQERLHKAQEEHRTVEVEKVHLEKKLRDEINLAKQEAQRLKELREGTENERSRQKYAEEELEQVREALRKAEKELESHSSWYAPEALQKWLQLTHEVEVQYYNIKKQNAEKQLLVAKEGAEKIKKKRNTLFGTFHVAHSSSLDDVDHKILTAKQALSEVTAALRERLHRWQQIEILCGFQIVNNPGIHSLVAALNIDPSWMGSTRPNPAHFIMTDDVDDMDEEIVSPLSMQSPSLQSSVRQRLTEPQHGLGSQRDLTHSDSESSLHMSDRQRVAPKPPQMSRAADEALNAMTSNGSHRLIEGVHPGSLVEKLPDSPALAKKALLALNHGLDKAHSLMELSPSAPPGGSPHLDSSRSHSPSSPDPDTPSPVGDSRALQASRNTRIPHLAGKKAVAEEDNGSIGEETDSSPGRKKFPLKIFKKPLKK
Summary of the method: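 STIM1–YFP was electroporated into HEK293 cells, which were selected with puromycin (5 µg/ml) and cloned for highest YFP. Orai1–CFP was then added, followed by G418 selection and cloning for highest YFP/CFP and screening for SOCE. Fura2-loaded cells (2 µM, 30 min, RT) were held 10 min in Ca²⁺-free pH 7.2 buffer with thapsigargin (2 µM) and test compound. After baseline, 1 mM Ca²⁺ was added; the read-out was the 340/380 ratio.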

murine BMSMCs [2] = test: Basal intracellular Ca2+ during osteoclastogenesis of murine BMSMCs; format: cell-based, mouse; details: ELP-004 100 nM
Summary of the method: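 C57Bl/6 bone marrow/spleen myeloid cells were grown in αMEM, 10% FBS, and mCSF (50 ng/ml). RANKL (1 or 100 ng/ml) was added at 24 h. After 2–3 days, TNFα (2 ng/ml), LTB4 (50 nM) and test compound (100 nM) were added as indicated, with media refreshed every 3–5 days. On days 1, 7, 14 and 21, cells were Fura2-loaded (2 µM, 30 min, RT; 30 min de-esterification) in pH 7.2 buffer. Basal Ca²⁺ was read as the 340/380 ratio.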

Human PBMCs = test: TRAP staining, multinucleation and cell size of human PBMC-derived osteoclasts; format: cell-based; details: ELP-004 100 nM; for effect on multinucleation: 14 days
Summary of the method: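 Human PBMCs were grown with human mCSF (50 ng/ml) plus RANKL (100 ng/ml), or RANKL (1 ng/ml) with TNFα (2 ng/ml), ±test compound (100 nM), for 14 days. Cells were fixed with 2% PFA (30 min, RT) and stained for TRAP with ELF-97 (200 µM) in acetate/nitrite/tartrate buffer (15 min, RT). After permeabilisation, nuclei were counterstained with 7-AAD. Confocal images were scored for TRAP intensity, TRAP-positive cells and nuclei per cell.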

[3] = preclinical testing in mice; cited from earlier work
SKG mice = test: SKG mouse model of RA; format: in vivo; details: for bone surface density (BS/TV): femur trabecular bone
Summary of the method: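 Male and female SKG mice received zymosan A (2 mg, single i.p., saline) at 8 weeks of age. From day 3, they were gavaged daily for 8 weeks with test compound in a PLGA lipid nanoemulsion (180 mg/kg) or vehicle. Paws were scored blind weekly to day 56. Micro-CT covered calcaneal pore volume and connectivity density, femoral trabecular bone (1.75 mm) and L5 (2.15 mm), with BMD calibrated against hydroxyapatite phantoms. Analysis used one-tailed unpaired t or Mann-Whitney tests.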

TRPC4 = target: T1, TRPC4 (Mus musculus, UniProt Q9QUQ5); test: Carbachol-induced Sr2+ entry in TRPC4-overexpressing HEK293 cells; format: cell-based; details: read-out: IC50 of Cch-induced Sr2+ entry; Cch 100 nM, Sr2+ 3 mM
T1 sequence (Q9QUQ5 1-890 isoform Q9QUQ5-2): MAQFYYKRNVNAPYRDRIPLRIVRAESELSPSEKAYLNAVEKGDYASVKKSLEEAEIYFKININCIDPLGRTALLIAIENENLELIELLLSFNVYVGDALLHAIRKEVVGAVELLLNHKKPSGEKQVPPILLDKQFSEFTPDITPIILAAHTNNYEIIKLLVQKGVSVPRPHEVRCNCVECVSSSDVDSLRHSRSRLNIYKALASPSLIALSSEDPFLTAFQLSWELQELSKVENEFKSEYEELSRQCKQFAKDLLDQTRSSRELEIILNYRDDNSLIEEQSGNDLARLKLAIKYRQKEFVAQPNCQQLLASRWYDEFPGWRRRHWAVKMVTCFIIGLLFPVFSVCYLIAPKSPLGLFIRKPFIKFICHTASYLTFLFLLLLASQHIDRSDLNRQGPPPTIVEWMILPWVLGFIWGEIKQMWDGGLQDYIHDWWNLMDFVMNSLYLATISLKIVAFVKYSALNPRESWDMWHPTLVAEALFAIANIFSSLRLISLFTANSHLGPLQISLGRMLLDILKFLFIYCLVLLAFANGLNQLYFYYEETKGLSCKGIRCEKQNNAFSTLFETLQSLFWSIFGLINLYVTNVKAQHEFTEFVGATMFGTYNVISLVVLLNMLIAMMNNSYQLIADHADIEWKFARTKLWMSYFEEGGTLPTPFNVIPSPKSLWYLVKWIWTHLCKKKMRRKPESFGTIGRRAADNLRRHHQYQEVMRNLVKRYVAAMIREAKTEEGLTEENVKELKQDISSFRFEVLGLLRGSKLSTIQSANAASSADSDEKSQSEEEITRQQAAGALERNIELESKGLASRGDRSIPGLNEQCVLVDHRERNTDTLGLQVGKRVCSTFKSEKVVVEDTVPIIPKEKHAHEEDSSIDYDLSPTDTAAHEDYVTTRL
Summary of the method: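 HEK293 cells were electroporated with GFP-tagged TRPC4, TRPC5 or TRPC7, plated after 24 h and cultured 48 h under selection; only high-GFP cells were analysed. Coverslip cells were loaded with Fura2 (2 µM) and treated with carbachol (100 nM) plus test compound (0 to 100 µM). Entry was measured after adding Sr²⁺ (3 mM), read as the 340/380 ratio; n = 3 to 5.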

[4] = tested on: Cch-induced ER Ca2+ release; test: Carbachol-induced ER Ca2+ release in TRPC-overexpressing HEK293 cells; format: cell-based; details: ELP-004 1 nM to 100 μM

effect on STIM1/Orai1-mediated Ca2+ entry (STIM1/Orai1): largely unaffected
IC50 (TRPC4): 172 nM
Compound: CCC(=O)N(C)c1ccc(Cl)c(Cl)c1 [ELP-004]
effect on matrix degradation (murine BMSMCs [1]; LTB4/RANKL): potent inhibition
effect on pit formation (matrix degradation) (murine BMSMCs [1]; RANKL (100 ng/ml)): significant ELP-004–induced inhibition observed on day 21
effect on matrix degradation (murine BMSMCs [1]; TNFα/RANKL): completely abolished
effect on Ca2+ elevation (murine BMSMCs [2]; LTB4 (50 nM)/RANKL (1 ng/ml)): significantly attenuated
effect on basal Ca2+ levels (murine BMSMCs [2]; RANKL-induced (100 ng/ml), days 1-21): no significant effect
effect on Ca2+ elevation (murine BMSMCs [2]; TNFα (2 ng/ml)/RANKL (1 ng/ml)): significantly attenuated
effect on multinucleation (Human PBMCs; RANKL): significantly inhibited
effect on intensity of TRAP+ cells (Human PBMCs; RANKL): not intensity
effect on number of TRAP+ cells (Human PBMCs; RANKL): inhibited the number
effect on cell size (Human PBMCs; TNFα-induced osteoclasts): significantly reduced
effect on multinucleation (Human PBMCs; TNFα/RANKL): significantly inhibited
effect on intensity of TRAP+ cells (Human PBMCs; TNFα/RANKL): inhibited
effect on number of TRAP+ cells (Human PBMCs; TNFα/RANKL): inhibited
genotoxic or off-target toxicities [3]: without inducing genotoxic or extensive off-target toxicities
arthritic indices versus vehicle controls (SKG mice; both male and female, ELP-004–LNE 180 mg/kg daily oral): reduced arthritic indices beginning at week 5
bone surface density in the L5 vertebrae versus vehicle (SKG mice; both sexes): increased
trabecular number in the L5 vertebrae versus vehicle (SKG mice; both sexes): increased
porosity in the tarsus or calcaneus (μCT) (SKG mice; either sex, ELP-004–LNE 180 mg/kg daily oral 8 weeks): did not significantly change
joint inflammation in paws (histology) (SKG mice; either sex, ELP-004–LNE 180 mg/kg daily oral, without statistical significance): only showed a trend
BMD in the femurs versus vehicle (SKG mice; female mice): increased
bone volume/tissue volume (BV/TV) in the femurs versus vehicle (SKG mice; female mice): increased
trabecular number in the femurs versus vehicle (SKG mice; female mice): increased
mean BMD of femurs (SKG mice; female mice, ELP-004-treated): 0.1436 g/mL
connectivity density of pores in the calcaneus (SKG mice; females, P < 0.05): attenuated the increase
rescue of connectivity density of pores in the tarsus (SKG mice; females, P = 0.056): strong tendency
bone surface density (BS/TV) (SKG mice; females, P < 0.05): 6.78 ± 2.20 mm^−1
connectivity density of pores in the tarsus (SKG mice; males, P < 0.05): attenuated the increase
bone surface density (BS/TV) (SKG mice; males, ELP-004–LNE 180 mg/kg daily oral 8 weeks): 9.60 ± 2.16 mm^−1
cumulative erosion scores for metatarsals 2, 3, 4 and 5 (SKG mice; maximum score 12): reduced erosions in female (P < 0.05), but not male
effect on Cch-induced ER Ca2+ release [4]: no effect
